Data: ChEMBL document CHEMBL1811853, “Design and evaluation of 3-aminopyrazolopyridinone kinase inhibitors inspired by the natural product indirubin” (Bioorg Med Chem, 2011)
≈ marks a conversion by molar mass, not a printed value.

Tests used:
[1] = Aqueous solubility of the compound by HPLC analysis; assay type: physicochemical; conditions: water
Procedure, shortened: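 Solubility determined by HPLC measurement of the concentration in saturated aqueous solutions of the compounds.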

[2] = biological target: Mitogen-activated protein kinase 1 (Homo sapiens) (UniProt P28482); assay: Inhibition of ERK2 at 30 uM by microfluidic mobility shift assay
Sequence of Mitogen-activated protein kinase 1 (Homo sapiens) (P28482 whole entry): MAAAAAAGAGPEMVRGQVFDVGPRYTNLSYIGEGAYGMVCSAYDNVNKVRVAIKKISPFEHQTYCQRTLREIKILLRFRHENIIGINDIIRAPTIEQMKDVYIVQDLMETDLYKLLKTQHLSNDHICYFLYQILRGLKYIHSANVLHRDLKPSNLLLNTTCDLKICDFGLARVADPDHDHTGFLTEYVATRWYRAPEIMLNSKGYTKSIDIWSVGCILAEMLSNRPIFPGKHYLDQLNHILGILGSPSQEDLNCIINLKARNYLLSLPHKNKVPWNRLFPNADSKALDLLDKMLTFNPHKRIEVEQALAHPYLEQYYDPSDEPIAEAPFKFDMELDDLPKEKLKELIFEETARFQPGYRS
Procedure, shortened: (§1)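 Single-concentration screen, singlicate, 30 uM final (diluted from 1 mM DMSO solutions), fluorescently tagged peptide substrate appropriate to each kinase, ATP at apparent Km for each protein. Phosphorylated and unphosphorylated peptides separated electrophoretically; conversion is the phosphorylated peak area over the sum of both peaks. No-inhibitor and no-ATP controls; H89 reference on each plate.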

[3] = biological target: Serine/threonine-protein kinase Chk2 (Homo sapiens, UniProt O96017); assay: Inhibition of CHK2 at 30 uM by microfluidic mobility shift assay; procedure, shortened: as §1
[4] = biological target: Ribosomal protein S6 kinase alpha-1 (Homo sapiens) (UniProt Q15418); assay: Inhibition of RSK1 at 30 uM by microfluidic mobility shift assay; procedure, shortened: as §1
Sequence of Ribosomal protein S6 kinase alpha-1 (Homo sapiens) (Q15418 whole entry): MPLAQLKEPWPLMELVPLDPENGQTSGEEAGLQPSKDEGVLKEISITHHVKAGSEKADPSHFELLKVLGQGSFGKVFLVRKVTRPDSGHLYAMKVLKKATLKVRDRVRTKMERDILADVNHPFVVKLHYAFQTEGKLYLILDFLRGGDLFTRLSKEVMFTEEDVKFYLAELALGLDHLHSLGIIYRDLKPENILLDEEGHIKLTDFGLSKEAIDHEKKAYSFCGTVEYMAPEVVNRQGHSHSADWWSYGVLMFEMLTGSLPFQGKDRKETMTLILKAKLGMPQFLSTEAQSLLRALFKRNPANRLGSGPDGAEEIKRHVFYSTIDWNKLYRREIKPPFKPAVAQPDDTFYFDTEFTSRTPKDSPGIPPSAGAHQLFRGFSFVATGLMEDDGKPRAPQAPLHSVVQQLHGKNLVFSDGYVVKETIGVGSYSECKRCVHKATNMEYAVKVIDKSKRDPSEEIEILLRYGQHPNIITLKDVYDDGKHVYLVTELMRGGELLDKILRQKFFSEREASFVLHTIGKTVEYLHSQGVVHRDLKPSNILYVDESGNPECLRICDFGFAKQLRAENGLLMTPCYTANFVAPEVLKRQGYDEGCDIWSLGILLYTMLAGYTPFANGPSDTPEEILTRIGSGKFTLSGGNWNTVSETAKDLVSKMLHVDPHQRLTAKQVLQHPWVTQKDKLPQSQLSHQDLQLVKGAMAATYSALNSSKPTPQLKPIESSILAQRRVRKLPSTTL

[5] = biological target: Tyrosine-protein kinase Lck (Homo sapiens, UniProt P06239); assay: Inhibition of LCK at 30 uM by microfluidic mobility shift assay; procedure, shortened: as §1
Sequence of Tyrosine-protein kinase Lck (P06239 2-509 limits assumed): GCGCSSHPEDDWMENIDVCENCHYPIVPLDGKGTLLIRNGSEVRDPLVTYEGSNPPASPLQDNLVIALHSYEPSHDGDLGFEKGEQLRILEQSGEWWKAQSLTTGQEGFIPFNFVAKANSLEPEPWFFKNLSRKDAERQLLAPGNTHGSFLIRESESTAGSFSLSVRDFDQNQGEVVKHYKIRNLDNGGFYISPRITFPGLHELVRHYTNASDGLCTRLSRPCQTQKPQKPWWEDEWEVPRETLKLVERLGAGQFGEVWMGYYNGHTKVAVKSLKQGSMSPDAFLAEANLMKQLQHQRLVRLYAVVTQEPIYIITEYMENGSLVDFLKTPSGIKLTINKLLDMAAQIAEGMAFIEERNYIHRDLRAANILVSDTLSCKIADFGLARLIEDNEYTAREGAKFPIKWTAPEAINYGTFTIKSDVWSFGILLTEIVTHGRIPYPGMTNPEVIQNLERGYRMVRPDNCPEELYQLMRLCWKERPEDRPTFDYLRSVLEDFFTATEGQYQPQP

[6] = biological target: RAC-alpha serine/threonine-protein kinase (Homo sapiens) (UniProt P31749); assay: Inhibition of AKT1 at 30 uM by microfluidic mobility shift assay; procedure, shortened: as §1
[7] = biological target: Mitogen-activated protein kinase 3 (Homo sapiens) (UniProt P27361); assay: Inhibition of ERK1 at 30 uM by microfluidic mobility shift assay; procedure, shortened: as §1
[8] = biological target: Tyrosine-protein kinase Fyn (Homo sapiens, UniProt P06241); assay: Inhibition of FYN at 30 uM by microfluidic mobility shift assay; procedure, shortened: as §1
Sequence of Tyrosine-protein kinase Fyn (P06241 2-537 limits assumed): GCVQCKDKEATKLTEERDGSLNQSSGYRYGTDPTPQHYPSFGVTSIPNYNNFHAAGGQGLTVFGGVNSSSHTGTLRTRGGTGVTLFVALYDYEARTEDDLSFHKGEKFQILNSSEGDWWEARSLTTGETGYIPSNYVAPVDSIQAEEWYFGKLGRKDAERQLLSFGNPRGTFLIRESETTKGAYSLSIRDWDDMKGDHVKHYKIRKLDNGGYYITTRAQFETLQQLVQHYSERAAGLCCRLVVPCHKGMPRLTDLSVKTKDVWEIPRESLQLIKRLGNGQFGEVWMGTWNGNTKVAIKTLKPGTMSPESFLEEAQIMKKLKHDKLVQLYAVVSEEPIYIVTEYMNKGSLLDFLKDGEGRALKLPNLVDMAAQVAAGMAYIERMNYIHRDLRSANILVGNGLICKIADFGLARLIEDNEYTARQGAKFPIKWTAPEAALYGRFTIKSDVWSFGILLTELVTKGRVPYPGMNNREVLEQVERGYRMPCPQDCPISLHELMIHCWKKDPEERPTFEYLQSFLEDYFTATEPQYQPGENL

[9] = biological target: Mitogen-activated protein kinase 14 (Homo sapiens, UniProt Q16539); assay: Inhibition of p38alpha at 30 uM by microfluidic mobility shift assay; procedure, shortened: as §1
Sequence of Mitogen-activated protein kinase 14 (Q16539 whole entry): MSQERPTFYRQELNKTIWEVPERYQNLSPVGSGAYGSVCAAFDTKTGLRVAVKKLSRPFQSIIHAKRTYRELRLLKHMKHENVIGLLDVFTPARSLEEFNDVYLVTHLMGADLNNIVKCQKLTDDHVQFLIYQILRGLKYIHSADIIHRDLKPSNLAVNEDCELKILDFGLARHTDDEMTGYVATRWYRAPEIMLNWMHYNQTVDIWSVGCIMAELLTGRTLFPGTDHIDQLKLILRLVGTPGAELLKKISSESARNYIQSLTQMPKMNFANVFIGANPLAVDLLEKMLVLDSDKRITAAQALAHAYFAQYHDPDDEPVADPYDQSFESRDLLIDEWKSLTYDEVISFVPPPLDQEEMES

[10] = biological target: T1, Serine/threonine-protein kinase Chk1 (Homo sapiens) (UniProt O14757); assay: Inhibition of CHK1 at 30 uM by microfluidic mobility shift assay; procedure, shortened: as §1
T1 sequence (whole entry): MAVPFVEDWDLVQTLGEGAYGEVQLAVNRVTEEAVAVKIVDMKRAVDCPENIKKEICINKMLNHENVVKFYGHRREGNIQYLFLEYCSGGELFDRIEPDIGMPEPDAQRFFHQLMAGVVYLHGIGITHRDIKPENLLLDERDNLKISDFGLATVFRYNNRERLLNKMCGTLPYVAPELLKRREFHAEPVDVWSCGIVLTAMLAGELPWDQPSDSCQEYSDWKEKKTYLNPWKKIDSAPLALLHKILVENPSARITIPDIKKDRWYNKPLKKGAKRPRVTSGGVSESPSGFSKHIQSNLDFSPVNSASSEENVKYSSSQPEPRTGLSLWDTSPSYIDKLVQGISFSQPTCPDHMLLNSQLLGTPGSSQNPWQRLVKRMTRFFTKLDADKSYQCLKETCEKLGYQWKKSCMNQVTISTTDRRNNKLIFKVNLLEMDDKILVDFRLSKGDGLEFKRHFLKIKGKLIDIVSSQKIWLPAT

[11] = biological target: T2, MAP kinase-activated protein kinase 5 (Homo sapiens) (UniProt Q8IW41); assay: Inhibition of PRAK1 at 30 uM by microfluidic mobility shift assay; procedure, shortened: as §1
T2 sequence (whole entry): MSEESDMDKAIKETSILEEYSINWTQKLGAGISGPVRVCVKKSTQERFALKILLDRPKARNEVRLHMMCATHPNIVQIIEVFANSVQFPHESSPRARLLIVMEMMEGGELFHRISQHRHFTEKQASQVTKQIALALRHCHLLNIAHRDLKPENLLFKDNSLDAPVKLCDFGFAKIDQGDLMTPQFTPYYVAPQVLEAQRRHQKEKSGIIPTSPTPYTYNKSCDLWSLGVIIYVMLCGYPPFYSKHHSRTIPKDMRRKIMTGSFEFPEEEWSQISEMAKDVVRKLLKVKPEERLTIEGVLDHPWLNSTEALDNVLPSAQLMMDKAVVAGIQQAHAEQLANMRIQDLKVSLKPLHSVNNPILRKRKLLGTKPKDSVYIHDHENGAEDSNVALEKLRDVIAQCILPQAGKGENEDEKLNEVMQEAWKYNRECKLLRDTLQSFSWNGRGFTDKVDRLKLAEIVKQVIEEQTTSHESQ

[12] = Inhibition of PKA at 30 uM by microfluidic mobility shift assay; procedure, shortened: as §1
[13] = biological target: Tyrosine-protein kinase ABL1 (Homo sapiens, UniProt P00519); assay: Inhibition of ABL at 30 uM by microfluidic mobility shift assay; procedure, shortened: as §1
Sequence of Tyrosine-protein kinase ABL1 (P00519 whole entry): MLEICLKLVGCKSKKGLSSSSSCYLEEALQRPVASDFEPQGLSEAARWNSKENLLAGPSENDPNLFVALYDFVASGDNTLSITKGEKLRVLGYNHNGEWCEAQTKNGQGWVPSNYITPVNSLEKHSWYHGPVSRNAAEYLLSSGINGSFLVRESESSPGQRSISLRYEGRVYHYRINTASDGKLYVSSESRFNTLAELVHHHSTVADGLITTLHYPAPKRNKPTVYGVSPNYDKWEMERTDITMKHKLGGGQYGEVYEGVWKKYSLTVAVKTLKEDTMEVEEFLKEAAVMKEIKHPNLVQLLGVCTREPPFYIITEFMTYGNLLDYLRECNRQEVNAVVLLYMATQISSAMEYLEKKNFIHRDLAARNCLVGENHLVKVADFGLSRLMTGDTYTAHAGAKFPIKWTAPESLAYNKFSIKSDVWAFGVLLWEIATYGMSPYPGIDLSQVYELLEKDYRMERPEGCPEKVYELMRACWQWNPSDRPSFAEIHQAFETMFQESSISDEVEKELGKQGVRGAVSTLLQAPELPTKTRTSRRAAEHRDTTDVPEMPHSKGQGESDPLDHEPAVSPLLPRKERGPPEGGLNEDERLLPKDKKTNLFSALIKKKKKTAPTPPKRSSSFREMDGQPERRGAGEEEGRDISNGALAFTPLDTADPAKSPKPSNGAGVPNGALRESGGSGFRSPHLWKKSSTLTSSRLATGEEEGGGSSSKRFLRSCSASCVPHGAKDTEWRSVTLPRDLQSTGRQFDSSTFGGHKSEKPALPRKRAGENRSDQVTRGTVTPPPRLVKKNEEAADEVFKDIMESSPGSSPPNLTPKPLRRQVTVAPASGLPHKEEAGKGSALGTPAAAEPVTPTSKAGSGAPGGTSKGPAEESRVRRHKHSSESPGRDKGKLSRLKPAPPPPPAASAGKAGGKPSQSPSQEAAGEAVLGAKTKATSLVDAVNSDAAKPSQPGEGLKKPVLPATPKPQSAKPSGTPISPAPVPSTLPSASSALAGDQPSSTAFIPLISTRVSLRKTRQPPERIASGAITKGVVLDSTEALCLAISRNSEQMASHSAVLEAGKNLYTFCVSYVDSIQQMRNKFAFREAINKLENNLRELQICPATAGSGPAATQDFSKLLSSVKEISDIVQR

[14] = biological target: T3, Aurora kinase A (Homo sapiens) (UniProt O14965); assay: Inhibition of AurA at 30 uM by microfluidic mobility shift assay; procedure, shortened: as §1
T3 sequence (whole entry): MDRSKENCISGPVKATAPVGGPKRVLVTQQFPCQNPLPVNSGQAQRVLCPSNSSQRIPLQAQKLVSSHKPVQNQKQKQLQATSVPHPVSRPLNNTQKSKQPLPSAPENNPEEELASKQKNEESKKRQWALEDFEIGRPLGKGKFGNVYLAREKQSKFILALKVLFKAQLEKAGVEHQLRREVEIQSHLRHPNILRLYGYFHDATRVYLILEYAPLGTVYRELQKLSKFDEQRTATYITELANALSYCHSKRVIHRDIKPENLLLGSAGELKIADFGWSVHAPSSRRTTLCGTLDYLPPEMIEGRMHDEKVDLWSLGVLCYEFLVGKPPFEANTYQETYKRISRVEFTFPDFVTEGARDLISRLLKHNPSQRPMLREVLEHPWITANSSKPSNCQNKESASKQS

[15] = biological target: Tyrosine-protein kinase Lyn (Homo sapiens, UniProt P07948); assay: Inhibition of LYN at 30 uM by microfluidic mobility shift assay; procedure, shortened: as §1
[16] = biological target: T4, Protein kinase C zeta type (Homo sapiens) (UniProt Q05513); assay: Inhibition of PKCz at 30 uM by microfluidic mobility shift assay; procedure, shortened: as §1
T4 sequence (whole entry): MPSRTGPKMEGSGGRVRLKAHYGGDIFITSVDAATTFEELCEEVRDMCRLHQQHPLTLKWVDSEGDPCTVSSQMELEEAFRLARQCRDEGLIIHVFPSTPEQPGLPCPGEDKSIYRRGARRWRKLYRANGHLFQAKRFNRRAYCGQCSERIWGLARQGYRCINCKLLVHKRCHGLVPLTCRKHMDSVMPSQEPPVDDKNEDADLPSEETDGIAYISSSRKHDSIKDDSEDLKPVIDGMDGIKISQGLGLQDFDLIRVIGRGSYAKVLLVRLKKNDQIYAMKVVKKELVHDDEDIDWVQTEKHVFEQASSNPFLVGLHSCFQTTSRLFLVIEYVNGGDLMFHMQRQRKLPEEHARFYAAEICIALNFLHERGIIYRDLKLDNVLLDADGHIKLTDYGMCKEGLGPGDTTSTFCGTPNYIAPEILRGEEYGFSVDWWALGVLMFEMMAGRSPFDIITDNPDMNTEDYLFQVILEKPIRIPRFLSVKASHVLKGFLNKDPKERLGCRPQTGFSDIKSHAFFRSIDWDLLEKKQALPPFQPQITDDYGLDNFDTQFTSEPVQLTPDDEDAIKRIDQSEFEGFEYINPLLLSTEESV

[17] = biological target: Glycogen synthase kinase-3 beta (Homo sapiens) (UniProt P49841); assay: Inhibition of GSK3B at 30 uM by microfluidic mobility shift assay; procedure, shortened: as §1
[18] = biological target: RAC-beta serine/threonine-protein kinase (Homo sapiens) (UniProt P31751); assay: Inhibition of AKT2 at 30 uM by microfluidic mobility shift assay; procedure, shortened: as §1
[19] = biological target: Insulin receptor (Homo sapiens) (UniProt P06213); assay: Inhibition of INSR at 30 uM by microfluidic mobility shift assay; procedure, shortened: as §1
[20] = biological target: MAP kinase-activated protein kinase 2 (Homo sapiens, UniProt P49137); assay: Inhibition of MAPKAPK2 at 30 uM by microfluidic mobility shift assay; procedure, shortened: as §1
[21] = biological target: Ribosomal protein S6 kinase alpha-5 (Homo sapiens) (UniProt O75582); assay: Inhibition of MSK1 at 30 uM by microfluidic mobility shift assay; procedure, shortened: as §1
Sequence of Ribosomal protein S6 kinase alpha-5 (Homo sapiens) (O75582 whole entry, looked up): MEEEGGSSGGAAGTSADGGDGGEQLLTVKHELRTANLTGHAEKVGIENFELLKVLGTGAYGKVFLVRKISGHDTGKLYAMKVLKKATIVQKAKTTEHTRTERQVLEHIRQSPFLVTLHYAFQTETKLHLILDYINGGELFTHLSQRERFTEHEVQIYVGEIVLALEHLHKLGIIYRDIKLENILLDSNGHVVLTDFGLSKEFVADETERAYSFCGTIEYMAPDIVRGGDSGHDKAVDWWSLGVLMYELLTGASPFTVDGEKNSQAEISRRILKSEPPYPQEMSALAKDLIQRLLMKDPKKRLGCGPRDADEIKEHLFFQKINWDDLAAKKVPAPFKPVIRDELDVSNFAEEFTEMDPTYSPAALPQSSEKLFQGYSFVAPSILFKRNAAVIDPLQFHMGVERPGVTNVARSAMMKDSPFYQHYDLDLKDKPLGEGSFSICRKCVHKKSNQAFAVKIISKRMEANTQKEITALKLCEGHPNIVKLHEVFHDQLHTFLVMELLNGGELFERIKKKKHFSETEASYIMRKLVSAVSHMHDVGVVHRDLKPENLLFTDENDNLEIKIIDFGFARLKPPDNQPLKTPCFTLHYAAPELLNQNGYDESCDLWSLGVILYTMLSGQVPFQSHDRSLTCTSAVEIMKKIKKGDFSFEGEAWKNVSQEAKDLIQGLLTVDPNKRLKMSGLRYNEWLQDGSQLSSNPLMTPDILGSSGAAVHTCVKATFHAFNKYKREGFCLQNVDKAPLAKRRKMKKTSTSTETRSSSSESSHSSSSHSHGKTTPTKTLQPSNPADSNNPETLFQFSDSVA

[22] = biological target: Proto-oncogene tyrosine-protein kinase Src (Homo sapiens, UniProt P12931); assay: Inhibition of SRC at 30 uM by microfluidic mobility shift assay; procedure, shortened: as §1
Sequence of Proto-oncogene tyrosine-protein kinase Src (P12931 2-536 limits assumed): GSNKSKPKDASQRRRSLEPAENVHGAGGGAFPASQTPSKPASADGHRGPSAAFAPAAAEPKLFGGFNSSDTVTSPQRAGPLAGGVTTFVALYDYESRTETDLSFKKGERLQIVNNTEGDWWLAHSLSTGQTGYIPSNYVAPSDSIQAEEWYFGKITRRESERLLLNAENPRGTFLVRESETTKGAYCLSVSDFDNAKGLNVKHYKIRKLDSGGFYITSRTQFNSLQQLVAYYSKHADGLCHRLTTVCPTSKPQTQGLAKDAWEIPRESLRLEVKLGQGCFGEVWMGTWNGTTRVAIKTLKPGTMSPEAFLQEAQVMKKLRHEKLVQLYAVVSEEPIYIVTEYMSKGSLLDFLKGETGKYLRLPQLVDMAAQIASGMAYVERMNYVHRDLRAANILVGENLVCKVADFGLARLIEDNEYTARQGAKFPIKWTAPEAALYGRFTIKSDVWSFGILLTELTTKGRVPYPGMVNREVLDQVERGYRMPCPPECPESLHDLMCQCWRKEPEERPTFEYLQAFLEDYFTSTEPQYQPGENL

[23] = biological target: T5, Serine/threonine-protein kinase D2 (Homo sapiens) (UniProt Q9BZL6); assay: Inhibition of PKD2 at 30 uM by microfluidic mobility shift assay; procedure, shortened: as §1
T5 sequence (whole entry): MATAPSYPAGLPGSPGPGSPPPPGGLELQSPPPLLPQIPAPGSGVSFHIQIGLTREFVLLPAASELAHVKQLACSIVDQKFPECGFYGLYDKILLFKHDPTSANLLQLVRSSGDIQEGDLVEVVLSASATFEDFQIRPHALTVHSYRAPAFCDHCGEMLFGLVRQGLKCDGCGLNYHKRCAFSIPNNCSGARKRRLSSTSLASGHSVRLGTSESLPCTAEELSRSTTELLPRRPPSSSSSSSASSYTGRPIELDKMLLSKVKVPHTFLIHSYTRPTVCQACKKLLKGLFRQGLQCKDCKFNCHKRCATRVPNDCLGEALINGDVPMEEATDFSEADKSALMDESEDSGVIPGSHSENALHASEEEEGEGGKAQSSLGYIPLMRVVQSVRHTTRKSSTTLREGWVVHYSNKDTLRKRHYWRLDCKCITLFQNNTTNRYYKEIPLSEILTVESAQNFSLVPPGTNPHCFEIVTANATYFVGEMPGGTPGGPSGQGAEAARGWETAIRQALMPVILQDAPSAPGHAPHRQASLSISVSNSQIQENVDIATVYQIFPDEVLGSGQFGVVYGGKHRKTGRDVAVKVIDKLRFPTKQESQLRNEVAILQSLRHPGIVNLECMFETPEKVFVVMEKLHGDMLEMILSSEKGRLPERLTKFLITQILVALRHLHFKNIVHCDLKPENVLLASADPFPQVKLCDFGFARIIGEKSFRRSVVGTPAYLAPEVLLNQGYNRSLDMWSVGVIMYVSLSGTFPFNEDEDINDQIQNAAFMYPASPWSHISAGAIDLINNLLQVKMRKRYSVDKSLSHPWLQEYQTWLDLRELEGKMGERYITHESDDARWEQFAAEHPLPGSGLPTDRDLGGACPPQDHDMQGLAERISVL

| Compound | solubility [1] [µg/mL] | inhibition [2] [%] | inhibition [3] [%] | inhibition [5] [%] | inhibition [6] [%] | inhibition [7] [%] | inhibition [8] [%] | inhibition [9] [%] | inhibition [11] [%] | inhibition [13] [%] | inhibition [14] [%] | inhibition [15] [%] | inhibition [17] [%] | inhibition [18] [%] | inhibition [19] [%] | inhibition [20] [%] | inhibition [21] [%] | inhibition [22] [%] | also measured |
| --- | --- | --- | --- | --- | --- | --- | --- | --- | --- | --- | --- | --- | --- | --- | --- | --- | --- | --- | --- |
| O=C1Nc2ccccc2/C1=C1/Nc2ccccc2C1=O [INDIRUBIN] | < 1 | – | – | – | – | – | – | – | – | – | – | – | – | – | – | – | – | – | – |
| Nc1n[nH]c2cc(C3CCNCC3)[nH]c(=O)c12 | 2340 (≈ 10000 µM) | – | – | – | – | – | – | – | – | – | – | – | – | – | – | – | – | – | – |
| Nc1n[nH]c2cc(-c3ccccc3)[nH]c(=O)c12 | 24 (≈ 106 µM) | – | – | – | – | – | – | – | – | – | – | – | – | – | – | – | – | – | – |
| Cc1[nH]c(=O)c2c(N)nn(C)c2c1-c1ccccc1 | 2 (≈ 7.86 µM) | – | – | – | – | – | – | – | – | – | – | – | – | – | – | – | – | – | – |
| Nc1c2c(=O)[nH]c(C3CCNCC3)cc2nn1-c1ccccc1 | 1430 (≈ 4610 µM) | – | – | – | – | – | – | – | – | – | – | – | – | – | – | – | – | – | – |
| CC(C)(C)c1cc2[nH]nc(N)c2c(=O)[nH]1 | – | 4 | 21 | 40 | 3 | 12 | 48 | 3 | 1 | 14 | 34 | 40 | 41 | 4 | 14 | 39 | 65 | 58 | inhibition [4]: 22%; inhibition [10]: 12%; inhibition [12]: 75%; inhibition [16]: -9% |
| Cn1nc(N)c2c(=O)[nH]c(C3CCNCC3)cc21 | > 15000 | – | – | – | – | – | – | – | – | – | – | – | – | – | – | – | – | – | – |
| Cc1cc2nn(-c3ccccc3)c(N)c2c(=O)[nH]1 | 69 (≈ 287 µM) | 7 | -4 | 24 | 5 | 7 | 22 | 26 | 5 | 20 | 6 | 9 | 9 | 1 | 4 | -4 | 4 | 26 | inhibition [10]: -9%; inhibition [12]: -8%; inhibition [23]: -1% |
| Cn1nc(N)c2cnc(-c3ccccc3)cc21 | 259 (≈ 1150 µM) | 4 | 5 | 11 | 4 | 9 | 8 | 0 | 5 | 10 | 33 | 7 | 17 | 6 | 9 | 7 | 4 | 7 | inhibition [4]: 2%; inhibition [10]: 1%; inhibition [12]: 1%; inhibition [23]: 5% |
| Cc1cc2c(c(N)nn2C)c(N2CCN(C)CC2)n1 | 1160 (≈ 4470 µM) | – | – | – | – | – | – | – | – | – | – | – | – | – | – | – | – | – | – |
| Cc1[nH]c(=O)c2c(N)n(-c3ccccc3)nc2c1-c1ccccc1 | 7 (≈ 22.1 µM) | 8 | -1 | 73 | -8 | 14 | 62 | 78 | 6 | 42 | 4 | 71 | 16 | 4 | 10 | 9 | 2 | 71 | inhibition [4]: -2%; inhibition [16]: 26%; inhibition [23]: -3% |
